{"data": "Measured values gathered from unrelated publications", "note": "Protocols differ between the studies behind these lines."}
{"Compound": "CC(C)Oc1c(NC(=O)c2ccc(NC(=O)[C@H](CC(N)=O)NC(=O)c3ccc(NC(=O)c4ccc(C#N)cc4)cc3)cc2)ccc(C(=O)Nc2ccc(C(=O)O)cc2)c1O", "species": "male CD-1 mouse", "sample": "plasma", "route": "intravenous", "dose": "5 mg/kg", "setting": "single dose", "measurement": "C0", "result": "2940 ng/mL"}
{"Compound": "CCc1cc(C(=O)NC)c2nccc(N3CCc4c(cc(Cn5ccnc5)cc4-c4cn(C)nc4C(F)(F)F)C3=O)c2c1", "species": "male CD-1 mouse", "sample": "plasma", "route": "intravenous", "dose": "3 mg/kg", "measurement": "C0", "result": "7560 ng/mL"}
{"Compound": "Cc1nn2c(-c3c(C)nn(C)c3-c3ccc(C(F)(F)F)cc3)nc(CO)c2c(=O)[nH]1", "species": "male beagle dog", "sample": "plasma", "route": "intravenous", "dose": "1 mg/kg", "measurement": "clearance", "result": "1.3 mL/min/kg"}
{"Compound": "COc1cc(OC)c2nccc(N3CCc4c(cc(Cn5ccnc5)cc4-c4cn(C)nc4C(F)(F)F)C3=O)c2c1", "species": "male CD-1 mouse", "sample": "plasma", "route": "intravenous", "dose": "3 mg/kg", "measurement": "C0", "result": "1600 ng/mL"}
{"Compound": "C=CC(=O)N1CC2CC(n3nc(-c4ccc(C(=O)Nc5ccccn5)cc4)c4c(N)ncnc43)CC2C1 (stereo not drawn)", "species": "male Wistar rat", "sample": "plasma", "route": "oral", "dose": "100 mg/kg", "measurement": "Tmax", "result": "4 h"}
{"Compound": "CC[C@@H]1CN(C(=O)NCC(F)(F)F)C[C@@H]1c1cnc2cnc3[nH]ccc3n12", "species": "beagle dog", "sample": "plasma", "route": "oral", "dose": "1 mg/kg", "setting": "single dose", "measurement": "Cmax", "result": "89.4 ng/mL"}
{"Compound": "CNC(=O)c1cc(OC)cc2c(N3CCc4c(cc(Cn5ccnc5)cc4-c4cn(C)nc4C(F)(F)F)C3=O)ccnc12", "species": "male CD-1 mouse", "sample": "plasma", "route": "intravenous", "dose": "3 mg/kg", "measurement": "C0", "result": "8370 ng/mL"}
{"Compound": "C#Cc1cnc2nc(O)n(C(CC)CC)c2n1", "species": "male beagle dog", "sample": "plasma", "route": "intravenous", "dose": "1 mg/kg", "measurement": "clearance", "result": "4.3 mL/min/kg"}
{"Compound": "CCn1c(=O)c(-c2cc(NC(=O)Nc3ccccc3)c(F)cc2Br)cc2cnc(NC)cc21", "species": "beagle dog", "sample": "plasma", "route": "oral", "dose": "5 mg/kg", "setting": "single dose", "measurement": "CL/F", "result": "21 mL/min/kg"}
{"Compound": "COc1cc2c3c(n(CCCN4CCOCC4)c(=O)c2cc1OC)-c1cc2c(cc1C3=O)OCO2", "species": "male beagle dog", "sample": "plasma", "route": "intravenous", "dose": "100 mg/m²", "setting": "infusion", "measurement": "Cmax", "result": "461 ng/mL"}
{"Compound": "COCc1nn(Cc2ccc(Cn3ccccc3=O)cc2)cc1C(=O)NCc1c(F)ccc(OC)c1F", "species": "male beagle dog", "sample": "plasma", "route": "oral", "dose": "1 mg/kg", "measurement": "Cmax", "result": "163 ng/mL"}
{"Compound": "COc1ccc2c(c1OCc1ccccc1)C[C@@H](C(=O)O)N(C(=O)C(c1ccccc1)c1ccccc1)C2", "species": "male beagle dog", "sample": "plasma", "route": "oral", "dose": "3 mg/kg", "measurement": "Cmax", "result": "2710 ng/mL"}
{"Compound": "COc1ccc2nc(-c3ccccn3)c(N(C)c3ccc(F)cc3)n2c1", "species": "male CD-1 mouse", "sample": "plasma", "route": "oral", "dose": "50 mg/kg", "setting": "fasted", "measurement": "CL/F", "result": "917 mL/min/kg"}
{"Compound": "COCc1nn(Cc2ccc(Cn3ccccc3=O)cc2)cc1C(=O)NCc1nccc(OC)c1F", "species": "male beagle dog", "sample": "plasma", "route": "oral", "dose": "1 mg/kg", "measurement": "Cmax", "result": "284 ng/mL"}
{"Compound": "O=C(NCCN1CCCC1)c1cc(-c2ccc(CN3CCOCC3)cc2)nc2ccc(F)cc12", "species": "male beagle dog", "sample": "blood", "route": "oral", "dose": "3 mg/kg", "measurement": "Cmax", "result": "27 ng/mL"}
